In data set [1] the test system is Leishmania amazonensis. In words: Antileishmanial activity against Leishmania amazonensis IFLA/BR/1967/PH8 promastigotes after 72 hrs by MTT assay. In kind it is functional. Background: Tetrazolium assays rely on reduction of a dye to a coloured formazan, in cell work by metabolically active cells.
Another data set has as its system Peritoneal macrophage. In words: (§1) Cytotoxicity against mouse peritoneal macrophages after 72 hrs by MTT assay. The data set is classed as cell-based. The conditions noted are these: peritoneal macrophage, 72 h.
In data set [2] the test system is Leishmania amazonensis. Put plainly: Induction of morphological changes in Leishmania amazonensis IFLA/BR/1967/PH8 promastigotes assessed as rounded cell body at 2.5 to 20 uM after 24 hrs by Giemsa staining-based microscopic analysis. In kind it is functional. In short, it runs like this:
(§2)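 Exponential-phase promastigotes (1x10^7 cells/mL) treated 24 h at 25 °C; harvested, resuspended in PBS, smeared, ethanol-fixed, Giemsa-stained and examined by light microscopy.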

Data set [3] concerns Leishmania amazonensis. Put plainly: Induction of DNA damage in Leishmania amazonensis IFLA/BR/1967/PH8 promastigotes at 5 to 10 uM after 24 hrs by TUNEL assay. In kind it is functional. In short, it runs like this:
(§3)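 Exponential-phase WT promastigotes (1x10^7 cells/mL) cultured 24 h at 25 °C; DNA fragmentation detected by TUNEL with DAPI counterstain, fluorescence microscopy at 100X.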

Data set [4] has as its system Leishmania amazonensis. In words: Induction of morphological changes in Leishmania amazonensis IFLA/BR/1967/PH8 promastigotes assessed as altered parasite shape at 2.5 to 20 uM after 24 hrs by Giemsa staining-based microscopic analysis. In kind it is functional. The essentials: as §2
Data set [5] has as its system Leishmania amazonensis. Put plainly: Induction of plasma membrane permeability in Leishmania amazonensis IFLA/BR/1967/PH8 promastigotes form assessed as increase in fluorescence intensity at 20 uM after 24 hrs by PI staining-based spectrofluorometric analysis. The data set is classed as functional. The essentials:
(§4)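 Exponential WT promastigotes (1x10^7 cells/mL) treated 24 h at 25 °C; washed, PI 1.0 µg/mL 15 min dark at room temperature; fluorescence 540/600 nm as % increase over untreated; heat-killed cells (65 °C, 10 min) as positive control; three independent experiments.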

Data set [6] concerns Leishmania amazonensis. In words: Antileishmanial activity against Leishmania amazonensis IFLA/BR/1967/PH8 promastigotes at 2.5 to 20 uM incubated for 72 hrs followed by compound washout measured after 72 hrs by Neubauer chamber method. In kind it is functional. In short, it runs like this:
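WT promastigotes exposed 72 h at 25 °C and counted; centrifuged, washed twice in PBS, adjusted to 10x10^6 cells/mL in drug-free Warren's medium + 10% serum; after 72 h at 25 °C viable cells counted in Neubauer chamber; three independent experiments in duplicate.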

The subject of data set [7] is Leishmania amazonensis. In words: Induction of plasma membrane permeability in Leishmania amazonensis IFLA/BR/1967/PH8 promastigotes form assessed as increase in fluorescence intensity at 2.5 to 10 uM after 24 hrs by PI staining-based spectrofluorometric analysis. In kind it is functional. The essentials: as §4
Data set [8] deals with Leishmania amazonensis. Put plainly: Induction of lipid inclusions in Leishmania amazonensis IFLA/BR/1967/PH8 promastigotes at 5 uM after 24 hrs by Nile Red satining-based spectrofluorometric analysis. The data set is classed as functional. In short, it runs like this:
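WT exponential-phase promastigotes (1x10^7 cells/mL) cultured 24 h at 25 °C, stained with Nile Red, fluorescence read spectrofluorometrically versus untreated; three experiments in triplicate.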

The subject of data set [9] is Leishmania amazonensis. In words: Induction of lipid inclusions in Leishmania amazonensis IFLA/BR/1967/PH8 promastigotes at 2.5 uM after 24 hrs by Nile Red satining-based spectrofluorometric analysis. The data set is classed as functional. In short, it runs like this: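 WT (PH8) promastigotes at 1x10^7 cells/mL in exponential phase, cultured 24 h at 25 °C with or without 2.5–20.0 µM. Parasites incubated with Nile Red, then fluorescence measured spectrofluorometrically. Reported as arbitrary fluorescence units versus untreated parasites, mean of three experiments run in triplicate.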

Data set [10] deals with Leishmania amazonensis. Put plainly: Induction of morphological changes in Leishmania amazonensis IFLA/BR/1967/PH8 promastigotes assessed as parasite size reduction at 2.5 to 20 uM after 24 hrs by Giemsa staining-based microscopic analysis. The data set is classed as functional. The essentials:
as §2

Data set [11] has as its system Leishmania amazonensis. Put plainly: Induction of autophagy in Leishmania amazonensis IFLA/BR/1967/PH8 promastigotes at 2.5 to 10 uM after 24 hrs by MDC staining-based fluorometric analysis. In kind it is functional. In short, it runs like this:
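Exponential WT promastigotes (1x10^7 cells/mL) treated 24 h at 25 °C; washed, adjusted to 10x10^6 cells/mL, 100 µM monodansylcadaverine 1 h dark at 25 °C; fluorescence 335/460 nm versus untreated; three independent experiments.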

In data set [12] the test system is Leishmania amazonensis. Put plainly: Induction of apoptosis in Leishmania amazonensis IFLA/BR/1967/PH8 promastigotes assessed as late apoptotic population at 44 uM after 24 hrs by Annexin V-FITC/PI staining based flow cytometric analysis (reference value: 2.62%). The data set is classed as functional. In short, it runs like this: (§5)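 Exponential-phase WT promastigotes (1x10^7 cells/mL) cultured 24 h at 25 °C; stained annexin V-FITC plus PI, flow cytometry with 10,000 events gated on parasites; quadrant percentages; three independent experiments.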
On the technique in general: Flow cytometry measures light scatter and fluorescence of single cells or particles in a stream.

The test system of data set [13] is Leishmania amazonensis. Put plainly: Antileishmanial activity against Leishmania amazonensis IFLA/BR/1967/PH8 amastigotes transfected with red fluorescent protein infected in murine macrophages after 72 hrs by fluorometric analysis. The conditions noted are these: IFLA/BR/1967/PH8, 72 h. In kind it is functional. In short, it runs like this: (§6)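 Infected murine macrophages treated 0.78-100.0 µM for 72 h; fluorescence read at 540/600 nm for RFP parasites (PH8) and 485/528 nm for GFP parasites (Josefa strain); IC50 from three independent experiments in duplicate.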

Data set [14] has as its system Leishmania amazonensis. In words: Antileishmanial activity against Leishmania amazonensis WHOM/BR/75/Josefa promastigotes transfected with green fluorescent protein after 72 hrs by MTT assay. In kind it is functional.
A short description of data set [15]: Selectivity index, ratio of CC50 for mouse peritoneal macrophages to IC50 for Leishmania amazonensis WHOM/BR/75/Josefa amastigotes transfected with green fluorescent protein. The essentials:
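SI = CC50 for mouse peritoneal macrophages / GFP amastigote IC50. […] IC50: macrophages infected with GFP-expressing Josefa-strain parasites, treated with 0.78–100.0 µM for 72 h; fluorescence read at 485 nm excitation/528 nm emission. Three experiments in duplicate.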

A short description of data set [16]: as §1. The data set is classed as cell-based, Peritoneal macrophage. The conditions noted are these: peritoneal macrophages.
Data set [17] has as its system Leishmania amazonensis. Put plainly: Induction of apoptosis in Leishmania amazonensis IFLA/BR/1967/PH8 promastigotes assessed as necrotic population at 44 uM after 24 hrs by Annexin V-FITC/PI staining based flow cytometric analysis (reference value: 0.03%). The data set is classed as functional. In short, it runs like this:
as §5

In data set [18] the test system is Leishmania amazonensis. Put plainly: Antileishmanial activity against Leishmania amazonensis IFLA/BR/1967/PH8 amastigotes infected in murine macrophages after 72 hrs by fluorometric analysis. The data set is classed as functional. The conditions noted are these: IFLA/BR/1967/PH8, 72 h.
A short description of data set [19]: Selectivity index, ratio of CC50 for mouse peritoneal macrophages to IC50 for Leishmania amazonensis IFLA/BR/1967/PH8 amastigotes transfected with red fluorescent protein. The essentials: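 SI = CC50 for mouse peritoneal macrophages / RFP amastigote IC50. […] IC50: macrophages infected with RFP-expressing PH8 parasites, treated with 0.78–100.0 µM for 72 h; fluorescence read at 540 nm excitation/600 nm emission. Three experiments in duplicate.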

Data set [20] concerns Leishmania amazonensis. In words: Antileishmanial activity against Leishmania amazonensis IFLA/BR/1967/PH8 promastigotes transfected with red fluorescent protein after 72 hrs by MTT assay. To be noted: IFLA/BR/1967/PH8, 72 h. In kind it is functional.
The nature of data set [21]: Selectivity index, ratio of CC50 for mouse peritoneal macrophages to IC50 for Leishmania amazonensis IFLA/BR/1967/PH8 amastigotes. The essentials: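 SI = CC50 for mouse peritoneal macrophages / amastigote IC50. […] IC50: WT-infected macrophages treated with 0.78–100.0 µM in sterile water; burden scored by counting amastigotes and infected/uninfected cells in at least 200 macrophages. Three experiments in duplicate.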

The test system of data set [22] is Leishmania amazonensis. Put plainly: Induction of apoptosis in Leishmania amazonensis IFLA/BR/1967/PH8 promastigotes assessed as early apoptotic population at 44 uM after 24 hrs by Annexin V-FITC/PI staining based flow cytometric analysis (reference value: 5.29%). In kind it is functional. In short, it runs like this:
as §5

In data set [23] the test system is Leishmania amazonensis. Put plainly: Induction of DNA damage in Leishmania amazonensis IFLA/BR/1967/PH8 promastigotes at 22 uM after 24 hrs by TUNEL assay. The data set is classed as functional. The essentials: as §3
The subject of data set [24] is Leishmania amazonensis. In words: Antileishmanial activity against Leishmania amazonensis WHOM/BR/75/Josefa amastigotes transfected with green fluorescent protein infected in murine macrophages after 72 hrs by fluorometric analysis. In kind it is functional. The essentials: as §6
In data set [25] the test system is Leishmania amazonensis. In words: Induction of ROS accumulation in Leishmania amazonensis IFLA/BR/1967/PH8 promastigotes at 22 uM after 72 hrs by H2DCFDA staining-based fluorometric analysis relative to control. In kind it is functional. In short, it runs like this:
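WT exponential-phase promastigotes treated at 25 °C; adjusted to 2x10^7 cells in PBS, loaded with H2DCFDA 30 min dark at room temperature; fluorescence 485/528 nm versus untreated; three independent experiments.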

[26] abbreviates: Leishmania amazonensis, IFLA/BR/1967/PH8, 72 h.

Active and inactive are the calls of the source. The rule behind the calls is not given here.

For orientation: IC50 means the concentration at which inhibition is half-maximal. A higher IC50 goes with weaker potency in that assay. With `CCCCCCCCCCn1cc(CO)[n+](C)n1` [listing 1 of 2 here], the IC50 in the data set on Leishmania amazonensis [1] is 14.3 µM.

The CC50 is the concentration at which the toxic effect on the cells reaches its halfway point. A lower CC50 goes with harm at low concentration. In the data set on Leishmania amazonensis [1], `CCCCCCCCCCn1cc(CO)[n+](CCC)n1` [listing 1 of 2 here] yielded an IC50 of 0.7 µM. The same compound had a cytotoxic concentration (CC50) in the data set with Peritoneal macrophage of 3.9 µM.

In the data set with Leishmania amazonensis [1] (setting [26]), `CCCCCCn1cc(CO)[n+](CCC)n1` returned an IC50 of more than 100 µM.

With `CCCCCCCCCCn1cc(CO)[n+](C)n1` [listing 2 of 2 here], the result in the data set with Leishmania amazonensis [2], in the data set with Leishmania amazonensis [3], in the data set with Leishmania amazonensis [4], with Leishmania amazonensis [5], with Leishmania amazonensis [6] and in the data set on Leishmania amazonensis [10] was Active. Also, the result with Leishmania amazonensis [7], with Leishmania amazonensis [8], with Leishmania amazonensis [9] and in the data set on Leishmania amazonensis [11] was inactive.

On to `CCCCn1cc(CO)[n+](C)n1`, for which the IC50 in the data set with Leishmania amazonensis [1] (setting [26]) is more than 100 µM.

In the case of `CCCCCCCCCCCCCCCCOP(=O)([O-])OCC[N+](C)(C)C` [MILTEFOSINE], the Activity with Leishmania amazonensis [12] worked out at 12.23%; with Leishmania amazonensis [17], 7.15%; with Leishmania amazonensis [22], 53.22%; in the data set on Leishmania amazonensis [25] it was 66.7%. The IC50 in the data set with Leishmania amazonensis [13] came out at 12.7 µM; in the data set on Leishmania amazonensis [1] (setting [26]) it was 22 µM; in the data set on Leishmania amazonensis [14], 13.2 µM; in the data set on Leishmania amazonensis [18], 4.2 µM; in the data set on Leishmania amazonensis [20], 18.9 µM; in the data set on Leishmania amazonensis [24] it was 6.6 µM. Besides, the “Ratio CC50/IC50” value is listed as 21.7 in data set [15], 11.3 in data set [19] and 34.2 in data set [21]. Moreover, the CC50 at 72 h in [16] stood at 144 µM. The outcome in the data set with Leishmania amazonensis [23] was Active.

With `CCCCn1cc(CO)[n+](CCC)n1`, the IC50 in the data set with Leishmania amazonensis [1] (setting [26]) is more than 100 µM.

In the case of `CCCCCCCCCCn1cc(CO)[n+](CCC)n1` [listing 2 of 2 here], in the data set on Leishmania amazonensis [1] (setting [26]), 0.73 µM corresponded to half-maximal inhibition (IC50). Half-maximal cytotoxicity in the data set on Peritoneal macrophage (CC50) was put at 4.6 µM.

The compound `CCCCCCn1cc(CO)[n+](C)n1` yielded an IC50 with Leishmania amazonensis [1] (setting [26]) of more than 100 µM.
